Data set [1] is described as follows: DPPH radical scavenging activity at 40 umol/L relative to control. The format is functional. The procedure, abridged:
(§1)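 Samples in EtOH (1000 µL at 200 or 40 µM) were mixed with 250 µL of 1 mM DPPH stock and 750 µL EtOH, then held at RT in the dark for 30 min. Absorbance was read at 517 nm. Scavenging % = 100 − (A sample × 100/A control).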
(In general: Loss of DPPH colour is used to gauge radical scavenging.)

A further data set relates to Escherichia coli. The data set can be described thus: Antimicrobial activity against Escherichia coli tolC at 20 ug by agar diffusion test. The format is functional. The conditions noted are these: read-out: IZ. In outline:
(§2)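 Agar diffusion on 6 mm paper disks loaded with 20 µL of a 1 mg/mL methanol solution (20 µg). Bacteria from the HZI collection were grown on standard media and seeded into agar medium at a final OD of 0.01. Plates were incubated at 30 °C, and inhibition zone diameter (mm) was read after 1 and 2 days.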
For orientation: Agar diffusion results depend on both activity and mobility in agar.

The test system of the next data set is Mycolicibacterium phlei. The data set can be described thus: Antimicrobial activity against Mycobacterium phlei at 20 ug by agar diffusion test. The data set is classed as functional. The conditions noted are these: read-out: IZ. In outline: as §2
The next data set deals with Candida albicans. The data set can be described thus: Antimicrobial activity against Candida albicans at 20 ug by agar diffusion test. The data set is classed as functional. The conditions noted are these: read-out: IZ. The procedure, abridged: (§3)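 Yeasts from the HZI collection were seeded into agar medium at a final OD of 0.1. Paper disks (6 mm) carried 20 µg of compound, applied as 20 µL of 1 mg/mL in MeOH. Plates were kept at 30 °C, and inhibition zone diameters (mm) were measured at days 1 and 2.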

Data set [2] relates to Globisporangium debaryanum. Briefly: Antimicrobial activity against Pythium debaryanum at 20 ug by agar diffusion test. The data set is classed as functional. The note with it: read-out: IZ. The procedure, abridged: (§4)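 Fungal spores were rinsed from well-grown Petri dishes with 10 mL sterile water, and 1 mL of the suspension was mixed into 100 mL molten agar. Disks (6 mm) with 20 µg compound (20 µL, 1 mg/mL in methanol) were placed on the agar. Plates were incubated at 30 °C, and zone diameter (mm) was scored after 1 and 2 days.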

The subject of a further data set is Wickerhamomyces anomalus. The data set can be described thus: Antimicrobial activity against Hansenula anomala at 20 ug by agar diffusion test. The data set is classed as functional. The note with it: read-out: IZ. The procedure, abridged: as §3
The next data set concerns Staphylococcus aureus. The data set can be described thus: Antimicrobial activity against Staphylococcus aureus at 20 ug by agar diffusion test. The conditions noted are these: read-out: IZ. The data set is classed as functional. In outline: as §2
The test system of a further data set is Klebsiella pneumoniae. The data set can be described thus: Antimicrobial activity against Klebsiella pneumoniae at 20 ug by agar diffusion test. The conditions noted are these: read-out: IZ. The data set is classed as functional. The procedure, abridged: as §2
In the next data set the test system is Saccharomyces cerevisiae. The data set can be described thus: Antimicrobial activity against Saccharomyces cerevisiae at 20 ug by agar diffusion test. The data set is classed as functional. The conditions noted are these: read-out: IZ. The procedure, abridged: as §3
The next data set relates to Aspergillus fumigatus. The data set can be described thus: Antimicrobial activity against Aspergillus fumigatus at 20 ug by agar diffusion test. The format is functional. The conditions noted are these: read-out: IZ. The procedure, abridged: as §4
In another data set the test system is L929. Briefly: Cytotoxicity against mouse L929 cells by MTT assay. The data set is classed as cell-based. The procedure, abridged: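 L929 mouse fibroblasts (DSMZ) were grown in high-glucose DME with 10% fetal calf serum at 37 °C and 10% CO2. Cell suspension (120 µL at 50 000/mL) was added to 60 µL of serial compound dilutions in microtiter plates. Growth was determined by MTT after 5 days, with concentrations expressed in µg/mL.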
On the technique in general: Tetrazolium dyes change colour on reduction, which living cells bring about.

A short description of data set [3]: DPPH radical scavenging activity at 200 umol/L relative to control. The data set is classed as functional. The procedure, abridged:
as §1

For another data set, the system named is Pseudomonas aeruginosa. Briefly: Antimicrobial activity against Pseudomonas aeruginosa at 20 ug by agar diffusion test. The data set is classed as functional. The conditions noted are these: read-out: IZ. In outline: as §2
Another data set concerns Botrytis cinerea. Briefly: Antimicrobial activity against Botrytis cinerea at 20 ug by agar diffusion test. The conditions noted are these: read-out: IZ. The format is functional. In outline: as §4
For another data set, the system named is Micrococcus luteus. The data set can be described thus: Antimicrobial activity against Micrococcus luteus at 20 ug by agar diffusion test. The format is functional. The conditions noted are these: read-out: IZ. In outline: as §2

Molecules are shown by their SMILES. ≈ marks a conversion by molar mass, not a printed value.

Take `C[C@H]1CCC2C(C)(C)CCC[C@]2(C)/C1=C/c1cc(O)c(O)c(/C=N/CCS(=O)(=O)O)c1OS(=O)(=O)O` (some centres undefined) [SIPHONODICTYAL B1]: the values for the Activity (in [1]; in the data set with L929; in data set [3]) were 23.5%, 10 µg/mL and 80.8%, respectively. Further, the zone of inhibition at 20 µg/disc in the data set with Escherichia coli amounted to 0 mm; with Mycolicibacterium phlei, 0 mm; in the data set on Candida albicans, 0 mm; in data set [2], 0 mm; with Wickerhamomyces anomalus, 0 mm; in the data set with Staphylococcus aureus, 12 mm. In addition, the zone of inhibition at 20 µg/disc with Klebsiella pneumoniae was found to be 0 mm; in the data set with Saccharomyces cerevisiae, 0 mm; in the data set on Aspergillus fumigatus, 0 mm; with Pseudomonas aeruginosa, 0 mm; in the data set on Botrytis cinerea it was 13 mm; in the data set on Micrococcus luteus it was 0 mm.

On to `C[C@H]1CCC2C(C)(C)CCC[C@]2(C)/C1=C/c1cc(O)c(O)c(C=O)c1OS(=O)(=O)O` (some centres undefined) [SIPHONODICTYAL B2], for which the results for the Activity in data set [1] and in data set [3] were 25.3% and 88.8%, respectively. The zone of inhibition at 20 µg/disc was determined as 0 mm in the data set with Escherichia coli; 0 mm in the data set on Mycolicibacterium phlei; 0 mm with Candida albicans; 0 mm in data set [2]; 13 mm in the data set on Staphylococcus aureus; 0 mm with Klebsiella pneumoniae. For the same molecule, the zone of inhibition at 20 µg/disc in the data set on Saccharomyces cerevisiae was determined as 0 mm; with Aspergillus fumigatus it was 0 mm; in the data set on Pseudomonas aeruginosa, 0 mm; in the data set with Botrytis cinerea, 15 mm; in the data set on Micrococcus luteus, 0 mm. In addition, the half-inhibitory concentration (IC50) in the data set with L929 worked out at 6 µg/mL (≈ 13.7 µM).

With `C[C@H]1CCC2C(C)(C)CCC[C@]2(C)/C1=C/c1cc(OS(=O)(=O)O)c(O)c(C=O)c1OS(=O)(=O)O` (some centres undefined) [SIPHONODICTYAL B3], the zone of inhibition at 20 µg/disc (in the data set with Escherichia coli; in the data set on Mycolicibacterium phlei; with Candida albicans; in data set [2]; in the data set with Wickerhamomyces anomalus; with Staphylococcus aureus) was 0 mm each time. The zone of inhibition at 20 µg/disc in the data set on Klebsiella pneumoniae, with Saccharomyces cerevisiae, in the data set with Aspergillus fumigatus, with Pseudomonas aeruginosa, with Botrytis cinerea and in the data set with Micrococcus luteus was 0 mm each time. In addition, the Activity with L929 is above 40 µg/mL.

For the molecule `C=C1CCCC2[C@](C)(Cc3cc(CO)cc(O)c3OS(=O)(=O)O)[C@@H](C)CC[C@]12C` (some centres undefined) [SIPHONODICTYOL G], the results for the Activity (in data set [1]; with L929; in data set [3]) were 2.6%, above 40 µg/mL and 39.8%, respectively. The zone of inhibition at 20 µg/disc (in the data set with Escherichia coli; in the data set on Mycolicibacterium phlei; in the data set on Candida albicans; in data set [2]; with Wickerhamomyces anomalus; with Staphylococcus aureus) was 0 mm in each case. Further, the zone of inhibition at 20 µg/disc was 0 mm in the data set with Klebsiella pneumoniae; 0 mm in the data set on Saccharomyces cerevisiae; 0 mm in the data set on Aspergillus fumigatus; 0 mm in the data set with Pseudomonas aeruginosa; 15 mm with Botrytis cinerea; 0 mm in the data set on Micrococcus luteus.

Take `C=C1CCCC2[C@](C)(Cc3cc(C=O)cc(O)c3OS(=O)(=O)O)[C@@H](C)CC[C@]12C` (some centres undefined) [SIPHONODICTYAL G]: the Activity in data set [1] was 5.9%; in the data set with L929 it was 10 µg/mL; in data set [3], 32.2%. In addition, the zone of inhibition at 20 µg/disc (with Escherichia coli; in the data set on Mycolicibacterium phlei; in the data set on Candida albicans; in [2]; in the data set on Wickerhamomyces anomalus; with Staphylococcus aureus) was 0 mm in each case. The zone of inhibition at 20 µg/disc in the data set on Klebsiella pneumoniae, with Saccharomyces cerevisiae, with Aspergillus fumigatus, in the data set on Pseudomonas aeruginosa, with Botrytis cinerea and in the data set on Micrococcus luteus was 0 mm in each case.

Take `O=C1O[C@H]([C@@H](O)CO)C(O)=C1O`: the Activity is 27% in data set [1] and 95.3% in data set [3].

For `C[C@H]1CCC2C(C)(C)CCC[C@]2(C)/C1=C/c1cc(O)c(O)c(C=O)c1O` (some centres undefined) [SIPHONODICTYAL B], the zone of inhibition at 20 µg/disc in the data set on Escherichia coli was 9 mm; with Staphylococcus aureus it was 12 mm; in the data set with Saccharomyces cerevisiae, 0 mm; in the data set on Aspergillus fumigatus it was 15 mm. In the data set with L929, this molecule came in with an Activity of 0.2 µg/mL.

As a reminder, the IC50 is the midpoint of a concentration-inhibition curve. A higher IC50 goes with weaker potency in that assay.

Source of the values: ChEMBL document CHEMBL1142105, “Bioactive metabolites from the Caribbean sponge Aka coralliphagum” (J Nat Prod, 2007).
